Measured values taken from ChEMBL document CHEMBL1821568, “Conjugates of 3α-methoxyserrat-14-en-21β-ol (PJ-1) and 3β-methoxyserrat-14-en-21β-ol (PJ-2) as cancer chemopreventive agents” (Eur J Med Chem, 2011).

Legend:
[1] = Cytotoxicity against human Raji cells carrying EBV genome assessed as cell viability at 1000 molar ratio by trypan blue staining method; format: cell-based; details: read-out: Activity
Summary of the method: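 Raji cells (EBV genome-carrying, in RPMI-1640 with 10% FBS) at 1×10^6/mL, incubated 48 h at 37 °C with n-butyric acid (4 mmol), TPA (32 pmol) and test compound in DMSO. Viability scored by Trypan Blue staining. Molar ratio means mol of compound per mol of TPA (32 pmol).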

Raji [2] = experiment: Inhibition of TPA-induced EBV-early antigen activation in human Raji cells assessed as EA activation at 1000 molar ratio after 48 hrs relative to control; format: cell-based; design: scale not given: the % may be the effect or the level left; details: human gammaherpesvirus 4
Summary of the method: (§1)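 Raji cells (non-producer sub-line, spontaneous EA under 0.1%) at 1×10^6/mL, incubated 37 °C for 48 h with n-butyric acid (4 mmol), TPA (32 pmol in DMSO) and compound in DMSO. Dose expressed as mol ratio to TPA (1000, 500, 100, 10). EA-positive cells were detected by indirect immunofluorescence with NPC patient serum, at least 500 cells counted. Assays were run in triplicate. Results are relative to butyrate+TPA control (100%). IC50 given in nM.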

Mus musculus [3] = organism: Mus musculus; experiment: Toxicity in ICR mouse assessed as erosion at 85 nmol; format: organism-based; details: in vivo
Mus musculus [4] = experiment: Inhibition of DMBA-induced and TPA-promoted carcinogenesis in ICR mouse assessed as reduction of mouse bearing papillomas at 85 nmol administered 1 hr before TPA treatment measured after 20 weeks; format: functional
Summary of the method: (§2)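 Female SPF ICR mice, 6 weeks old, 15 per group, backs shaved. Initiation was one topical dose of DMBA (390 nmol) in acetone 0.1 mL. Promotion was TPA (1.7 nmol) twice weekly, with compound given topically at 85 nmol. Papilloma incidence and papillomas per mouse were followed to week 20, and tumor length and width were recorded. Significance was set at P<0.05 versus the DMBA/TPA control.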

[5] = Inhibition of TPA-induced EBV-early antigen activation in human Raji cells assessed as EA activation after 48 hrs; format: cell-based, human gammaherpesvirus 4; summary of the method: as §1
Mus musculus [6] = experiment: Toxicity in ICR mouse assessed as edema at 85 nmol; format: organism-based; details: in vivo
Mus musculus [7] = experiment: Inhibition of DMBA-induced and TPA-promoted carcinogenesis in ICR mouse assessed as reduction of mouse bearing papillomas at 85 nmol administered 1 hr before TPA treatment measured after 10 to 15 weeks; format: functional; summary of the method: as §2
Mus musculus [8] = organism: Mus musculus; experiment: Toxicity in ICR mouse assessed as change in body weight at 85 nmol; format: organism-based; details: in vivo
Mus musculus [9] = organism: Mus musculus; experiment: Toxicity in ICR mouse assessed as ulcer at 85 nmol; format: organism-based; details: in vivo
Mus musculus [10] = experiment: Inhibition of DMBA-induced and TPA-promoted carcinogenesis in ICR mouse assessed as reduction of mouse bearing papillomas length at 85 nmol administered 1 hr before TPA treatment measured after 20 weeks; format: functional; summary of the method: as §2
Mus musculus [11] = organism: Mus musculus; experiment: Toxicity in ICR mouse assessed as lesional damage at 85 nmol; format: organism-based; details: in vivo
Raji [12] = experiment: Inhibition of TPA-induced EBV-early antigen activation in human Raji cells assessed as EA activation at 100 molar ratio after 48 hrs relative to control; format: cell-based; details: human gammaherpesvirus 4; summary of the method: as §1
Mus musculus [13] = experiment: Inhibition of DMBA-induced and TPA-promoted carcinogenesis in ICR mouse assessed as reduction of mouse bearing papillomas width at 85 nmol administered 1 hr before TPA treatment measured after 20 weeks; format: functional; summary of the method: as §2
Raji [14] = experiment: Inhibition of TPA-induced EBV-early antigen activation in human Raji cells assessed as EA activation at 500 molar ratio after 48 hrs relative to control; format: cell-based; design: scale not given: the % may be the effect or the level left; details: human gammaherpesvirus 4; summary of the method: as §1
Raji [15] = experiment: Inhibition of TPA-induced EBV-early antigen activation in human Raji cells assessed as EA activation at 10 molar ratio after 48 hrs relative to control; format: cell-based; design: scale not given: the % may be the effect or the level left; details: human gammaherpesvirus 4; summary of the method: as §1

SMILES	viability at 1000 molar ratio [1] [%]	Activity (Raji [2]) [%]	Activity (Mus musculus [3])	inhibition (INH) (Mus musculus [4]) [%]	IC50 [5] [nM]	Activity (Mus musculus [6])	inhibition (INH) (Mus musculus [7]) [%]	Activity (Mus musculus [8])	Activity (Mus musculus [9])	Activity (Mus musculus [10]) [mm]	Activity (Mus musculus [11])	EA activation relative to control (Raji [12]) [%]	Activity (Mus musculus [13]) [mm]	Activity (Raji [14]) [%]	Activity (Raji [15]) [%]
CO[C@H]1CC[C@@]2(C)[C@@H](CC[C@@]3(C)CC4=CC[C@H]5C(C)(C)[C@H](OC(=O)c6cc(O)c(O)c(O)c6)CC[C@]5(C)[C@H]4CC[C@@H]32)C1(C)C	60	2.2	Non-toxic	86.6	290	Non-toxic	20	Non-toxic	Non-toxic	18	Non-toxic	71.3	15	36.5	91.5
CO[C@@H]1CC[C@@]2(C)[C@@H](CC[C@@]3(C)CC4=CC[C@H]5C(C)(C)[C@H](OC(=O)CC(C)(C)C(=O)O)CC[C@]5(C)[C@H]4CC[C@@H]32)C1(C)C	60	0	Non-toxic	80	251	Non-toxic	13.3	Non-toxic	Non-toxic	16	Non-toxic	67.5	14	29.7	91.5
CO[C@H]1CC[C@@]2(C)[C@@H](CC[C@@]3(C)CC4=CC[C@H]5C(C)(C)[C@H](OC(=O)CN6CCCCC6)CC[C@]5(C)[C@H]4CC[C@@H]32)C1(C)C	60	13.5	–	–	460	–	–	–	–	–	–	82	–	46.3	100
CO[C@@H]1CC[C@@]2(C)[C@@H](CC[C@@]3(C)CC4=CC[C@H]5C(C)(C)[C@H](OC(=O)CCC(=O)Oc6ccc(-c7coc8cc(O)cc(O)c8c7=O)cc6)CC[C@]5(C)[C@H]4CC[C@@H]32)C1(C)C	60	12.2	–	–	458	–	–	–	–	–	–	81	–	45.9	100
CO[C@@H]1CC[C@@]2(C)[C@@H](CC[C@@]3(C)CC4=CC[C@H]5C(C)(C)[C@H](OC(=O)CCC(=O)Oc6ccc([C@@H]7CC(=O)c8c(O)cc(O)cc8O7)cc6)CC[C@]5(C)[C@H]4CC[C@@H]32)C1(C)C	60	14.3	–	–	473	–	–	–	–	–	–	81	–	48.7	100
CO[C@@H]1CC[C@@]2(C)[C@@H](CC[C@@]3(C)CC4=CC[C@H]5C(C)(C)[C@H](OC(=O)CCC(=O)Oc6ccc(-c7coc8cc(O)ccc8c7=O)cc6)CC[C@]5(C)[C@H]4CC[C@@H]32)C1(C)C	60	15.8	–	–	498	–	–	–	–	–	–	83.4	–	50.3	100
COc1c(O)cc(C(=O)O[C@@H]2CC[C@]3(C)[C@H]4CC[C@H]5[C@@](C)(CC[C@H]6C(C)(C)[C@@H](OC)CC[C@@]65C)CC4=CC[C@H]3C2(C)C)cc1O	60	4.7	–	–	375	–	–	–	–	–	–	72.5	–	37.8	93.4
CO[C@H]1CC[C@@]2(C)[C@@H](CC[C@@]3(C)CC4=CC[C@H]5C(C)(C)[C@H](OC(=O)CN)CC[C@]5(C)[C@H]4CC[C@@H]32)C1(C)C	60	12	–	–	449	–	–	–	–	–	–	80.3	–	42.5	100
CO[C@@H]1CC[C@@]2(C)[C@@H](CC[C@@]3(C)CC4=CC[C@H]5C(C)(C)[C@H](OC(=O)CCC(=O)O)CC[C@]5(C)[C@H]4CC[C@@H]32)C1(C)C	60	0	–	–	281	–	–	–	–	–	–	68.3	–	32.4	92.4
CO[C@H]1CC[C@@]2(C)[C@@H](CC[C@@]3(C)CC4=CC[C@H]5C(C)(C)[C@H](OC(=O)CCC(=O)Oc6ccc([C@@H]7CC(=O)c8c(O)cc(O)cc8O7)cc6)CC[C@]5(C)[C@H]4CC[C@@H]32)C1(C)C	60	14	–	–	470	–	–	–	–	–	–	80	–	47.3	100
CO[C@H]1CC[C@@]2(C)[C@@H](CC[C@@]3(C)CC4=CC[C@H]5C(C)(C)[C@H](OC(=O)CCC(=O)O)CC[C@]5(C)[C@H]4CC[C@@H]32)C1(C)C	60	0	–	–	285	–	–	–	–	–	–	69.5	–	33.6	93.8
CO[C@@H]1CC[C@@]2(C)[C@@H](CC[C@@]3(C)C[C@]45CC[C@@H]6C(C)(C)[C@H](OC(=O)CC(C)(C)C(=O)O)CC[C@@]6(C)[C@@]4(CC[C@@H]32)O5)C1(C)C	60	0	Non-toxic	93.3	230	Non-toxic	26.6	Non-toxic	Non-toxic	18	Non-toxic	68.4	17	26.6	89.6
CO[C@H]1CC[C@@]2(C)[C@@H](CC[C@@]3(C)CC4=CC[C@H]5C(C)(C)[C@H](OC(=O)CCC(=O)Oc6ccc(-c7coc8cc(O)cc(O)c8c7=O)cc6)CC[C@]5(C)[C@H]4CC[C@@H]32)C1(C)C	60	12	–	–	455	–	–	–	–	–	–	79.6	–	45.2	100
CO[C@H]1CC[C@@]2(C)[C@@H](CC[C@@]3(C)CC4=CC[C@H]5C(C)(C)[C@H](OC(=O)CC(C)(C)C(=O)O)CC[C@]5(C)[C@H]4CC[C@@H]32)C1(C)C	60	0	–	–	248	–	–	–	–	–	–	67	–	28.5	90.3
CO[C@H]1CC[C@@]2(C)[C@@H](CC[C@@]3(C)CC4=CC[C@H]5C(C)(C)[C@H](OC(=O)CCC(=O)Oc6ccc(-c7coc8cc(O)ccc8c7=O)cc6)CC[C@]5(C)[C@H]4CC[C@@H]32)C1(C)C	60	15	–	–	495	–	–	–	–	–	–	82.6	–	49.4	100
CC1(C)CC[C@]2(C(=O)O)CC[C@]3(C)C(=CC[C@@H]4[C@@]5(C)CC[C@H](O)C(C)(C)[C@@H]5CC[C@]43C)[C@@H]2C1 [OLEANOLIC_ACID]	–	12.7	–	–	449	–	–	–	–	–	–	80	–	30	100
